Laboratory results from ChEMBL document CHEMBL4689842, “EUbOPEN Chemogenomics Library wave 1” (2021).
Values joined by “and” are separate entries in the source; they are usually repeats but may differ in a detail not shown here. Equal values may be shown once.

How the values were obtained:
Type in all cases: toxicity, cell-based
Fibroblast [1] = assay: Incucyte cell viability with human fibroblast; details: 10 µM, compound concentration 10 uM; further: filed as whole numbers so only -1 and 0 and 1 occur
HEK-293T [2] = assay: Multiplex assay against HEK293T; details: human, 10 µM, compound concentration 10 uM;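 on Population Tubulin-Different-Phenotype (%): share of the cells with healthy nuclei that show this phenotype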
Procedure, shortened: (§1)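 At seeding, live cells were stained with Hoechst33342, BioTracker Green Microtubule Cytoskeleton Dye, MitoTracker Red and Annexin V Alexa Fluor 680. After compound addition they were imaged on a CQ1 microscope at 37°C and 5% CO2, and CellPathfinder machine-learning gating sorted them into Hoechst high-intensity objects or normal cells, with normal cells further split into healthy, pyknosed or fragmented nuclei and pyknosed cells into mitotic or apoptotic. Tubulin, mitochondrial-mass and membrane-permeability phenotypes are given as per cents of cells with healthy nuclei.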

U2OS [3] = assay: Incucyte cell viability with U2OS; details: human, 10 µM, compound concentration 10 uM; further: filed as whole numbers so only -1 and 0 and 1 occur
HEK-293T [4] = assay: Incucyte cell viability with HEK293T; details: human, 10 µM, compound concentration 10 uM; further: filed as whole numbers so only -1 and 0 and 1 occur
U2OS [5] = assay: Multiplex assay against U2OS; details: human, 10 µM, compound concentration 10 uM; procedure, shortened: as §1
Fibroblast [6] = assay: Multiplex assay against human fibroblast; details: 10 µM, compound concentration 10 uM; procedure, shortened: as §1
[7] = 0 h, replicate number 2, timepoint 0 hours
[8] = 6 h, replicate number 1, timepoint 6 hours
[9] = 6 h, replicate number 2, timepoint 6 hours
[10] = 12 h, replicate number 1, timepoint 12 hours
[11] = 18 h, replicate number 1, timepoint 18 hours
[12] = 24 h, replicate number 1, timepoint 24 hours
[13] = 0 h, replicate number 1, timepoint 0 hours

C[C@@H]1CN(c2cc(-c3nn(C)c4ccc(OC5(C)CC5)cc34)ncn2)C[C@H](C)O1 [MLi-2-NC]
Growth Rate (Fibroblast [1]; [7]): 0 | Growth Rate (Fibroblast [1]; [8]): 0 | Growth Rate (Fibroblast [1]; [9]): 1 | Growth Rate (Fibroblast [1]; [10]): 1 | Growth Rate (Fibroblast [1]; [11]): 0 | Growth Rate (Fibroblast [1]; [12]): 0 | Population Apoptotic (%) (HEK-293T [2]; 12 h, replicate 1): 9% and 22% | Population Fragmented Nuclei (%) (HEK-293T [2]; 12 h, replicate 1): 18% and 14% | Population Healthy Nuclei (%) (HEK-293T [2]; 12 h, replicate 1): 55% and 62% | Population Hoechst High Intensity Objects (%) (HEK-293T [2]; 12 h, replicate 1): 10% and 16% | Population Membrane Permeable-Phenotype (%) (HEK-293T [2]; 12 h, replicate 1): 4% and 3% | Population Mitochondria Different-Phenotype (%) (HEK-293T [2]; 12 h, replicate 1): 5% and 6% | Population Mitotic Cells (%) (HEK-293T [2]; 12 h, replicate 1): 90% and 77% | Population Normal (%) (HEK-293T [2]; 12 h, replicate 1): 89% and 83% | Population Pyknosed Nuclei (%) (HEK-293T [2]; 12 h, replicate 1): 25% and 23% | Total Cell Count (HEK-293T [2]; 12 h, replicate 1): 441 and 673 | Population Apoptotic (%) (HEK-293T [2]; 12 h, replicate 2): 6% and 12% | Population Fragmented Nuclei (%) (HEK-293T [2]; 12 h, replicate 2): 7% and 4% | Population Healthy Nuclei (%) (HEK-293T [2]; 12 h, replicate 2): 87% and 89% | Population Hoechst High Intensity Objects (%) (HEK-293T [2]; 12 h, replicate 2): 2% and 3% | Population Membrane Permeable-Phenotype (%) (HEK-293T [2]; 12 h, replicate 2): 2% | Population Mitochondria Different-Phenotype (%) (HEK-293T [2]; 12 h, replicate 2): 8% and 14% | Population Mitotic Cells (%) (HEK-293T [2]; 12 h, replicate 2): 93% and 87% | Population Normal (%) (HEK-293T [2]; 12 h, replicate 2): 97% and 96% | Population Pyknosed Nuclei (%) (HEK-293T [2]; 12 h, replicate 2): 4% and 6% | Population Tubulin-Different-Phenotype (%) (HEK-293T [2]; 12 h, replicate 2): 5% and 14% | Total Cell Count (HEK-293T [2]; 12 h, replicate 2): 1849 and 1412 | Population Apoptotic (%) (HEK-293T [2]; 24 h, replicate 1): 11% and 25% | Population Fragmented Nuclei (%) (HEK-293T [2]; 24 h, replicate 1): 16% and 12% | Population Healthy Nuclei (%) (HEK-293T [2]; 24 h, replicate 1): 72% and 75% | Population Hoechst High Intensity Objects (%) (HEK-293T [2]; 24 h, replicate 1): 6% and 11% | Population Membrane Permeable-Phenotype (%) (HEK-293T [2]; 24 h, replicate 1): 3% | Population Mitochondria Different-Phenotype (%) (HEK-293T [2]; 24 h, replicate 1): 1% and 5% | Population Mitotic Cells (%) (HEK-293T [2]; 24 h, replicate 1): 88% and 74% | Population Normal (%) (HEK-293T [2]; 24 h, replicate 1): 93% and 88% | Population Pyknosed Nuclei (%) (HEK-293T [2]; 24 h, replicate 1): 10% and 12% | Total Cell Count (HEK-293T [2]; 24 h, replicate 1): 505 and 711 | Population Apoptotic (%) (HEK-293T [2]; 24 h, replicate 2): 3% and 7% | Population Fragmented Nuclei (%) (HEK-293T [2]; 24 h, replicate 2): 24% and 13% | Population Healthy Nuclei (%) (HEK-293T [2]; 24 h, replicate 2): 73% and 83% | Population Hoechst High Intensity Objects (%) (HEK-293T [2]; 24 h, replicate 2): 2% and 4% | Population Membrane Permeable-Phenotype (%) (HEK-293T [2]; 24 h, replicate 2): 5% | Population Mitochondria Different-Phenotype (%) (HEK-293T [2]; 24 h, replicate 2): 2% and 4% | Population Mitotic Cells (%) (HEK-293T [2]; 24 h, replicate 2): 96% and 92% | Population Normal (%) (HEK-293T [2]; 24 h, replicate 2): 97% and 95% | Population Pyknosed Nuclei (%) (HEK-293T [2]; 24 h, replicate 2): 1% and 3% | Total Cell Count (HEK-293T [2]; 24 h, replicate 2): 3187 and 2081 | Growth Rate (U2OS [3]; [13]): 1 | Growth Rate (U2OS [3]; [7]): 0 | Growth Rate (U2OS [3]; [8]): 1 | Growth Rate (U2OS [3]; [10]): 1 | Growth Rate (U2OS [3]; [11]): 0 | Growth Rate (U2OS [3]; 18 h, replicate number 2, timepoint 18 hours): 1 | Growth Rate (U2OS [3]; [12]): 0 | Growth Rate (U2OS [3]; 24 h, replicate number 2, timepoint 24 hours): 1 | Growth Rate (HEK-293T [4]; [13]): 0 | Growth Rate (HEK-293T [4]; [8]): 1 | Growth Rate (HEK-293T [4]; [9]): 0 | Growth Rate (HEK-293T [4]; [10]): 0 | Growth Rate (HEK-293T [4]; [11]): 0 | Growth Rate (HEK-293T [4]; [12]): 0 | Population Apoptotic (%) (U2OS [5]; 12 h, replicate 1): 80% and 54% | Population Fragmented Nuclei (%) (U2OS [5]; 12 h, replicate 1): 2% | Population Healthy Nuclei (%) (U2OS [5]; 12 h, replicate 1): 93% and 87% | Population Hoechst High Intensity Objects (%) (U2OS [5]; 12 h, replicate 1): 4% and 5% | Population Membrane Permeable-Phenotype (%) (U2OS [5]; 12 h, replicate 1): 19% and 9% | Population Mitochondria Different-Phenotype (%) (U2OS [5]; 12 h, replicate 1): 14% and 30% | Population Mitotic Cells (%) (U2OS [5]; 12 h, replicate 1): 20% and 45% | Population Normal (%) (U2OS [5]; 12 h, replicate 1): 95% and 94% | Population Pyknosed Nuclei (%) (U2OS [5]; 12 h, replicate 1): 3% and 7% | Population Tubulin-Different-Phenotype (%) (U2OS [5]; 12 h, replicate 1): 16% and 29% | Total Cell Count (U2OS [5]; 12 h, replicate 1): 165 and 347 | Population Apoptotic (%) (U2OS [5]; 12 h, replicate 2): 50% and 40% | Population Fragmented Nuclei (%) (U2OS [5]; 12 h, replicate 2): 5% and 7% | Population Healthy Nuclei (%) (U2OS [5]; 12 h, replicate 2): 91% and 88% | Population Hoechst High Intensity Objects (%) (U2OS [5]; 12 h, replicate 2): 9% and 15% | Population Membrane Permeable-Phenotype (%) (U2OS [5]; 12 h, replicate 2): 14% and 7% | Population Mitochondria Different-Phenotype (%) (U2OS [5]; 12 h, replicate 2): 21% and 26% | Population Mitotic Cells (%) (U2OS [5]; 12 h, replicate 2): 50% and 60% | Population Normal (%) (U2OS [5]; 12 h, replicate 2): 90% and 84% | Population Tubulin-Different-Phenotype (%) (U2OS [5]; 12 h, replicate 2): 14% and 41% | Total Cell Count (U2OS [5]; 12 h, replicate 2): 153 and 242 | Population Apoptotic (%) (U2OS [5]; 24 h, replicate 1): 44% and 50% | Population Healthy Nuclei (%) (U2OS [5]; 24 h, replicate 1): 92% | Population Hoechst High Intensity Objects (%) (U2OS [5]; 24 h, replicate 1): 1% | Population Membrane Permeable-Phenotype (%) (U2OS [5]; 24 h, replicate 1): 10% and 3% | Population Mitochondria Different-Phenotype (%) (U2OS [5]; 24 h, replicate 1): 16% and 21% | Population Mitotic Cells (%) (U2OS [5]; 24 h, replicate 1): 55% and 50% | Population Normal (%) (U2OS [5]; 24 h, replicate 1): 98% | Population Tubulin-Different-Phenotype (%) (U2OS [5]; 24 h, replicate 1): 16% and 32% | Total Cell Count (U2OS [5]; 24 h, replicate 1): 226 and 387 | Population Fragmented Nuclei (%) (U2OS [5]; 24 h, replicate 2): 4% and 3% | Population Healthy Nuclei (%) (U2OS [5]; 24 h, replicate 2): 90% and 93% | Population Hoechst High Intensity Objects (%) (U2OS [5]; 24 h, replicate 2): 11% and 4% | Population Membrane Permeable-Phenotype (%) (U2OS [5]; 24 h, replicate 2): 12% and 8% | Population Mitochondria Different-Phenotype (%) (U2OS [5]; 24 h, replicate 2): 27% and 18% | Population Normal (%) (U2OS [5]; 24 h, replicate 2): 88% and 95% | Population Pyknosed Nuclei (%) (U2OS [5]; 24 h, replicate 2): 4% and 3% | Population Tubulin-Different-Phenotype (%) (U2OS [5]; 24 h, replicate 2): 18% and 37% | Total Cell Count (U2OS [5]; 24 h, replicate 2): 183 and 245 | Population Apoptotic (%) (Fibroblast [6]; 12 h, replicate 1): 65% and 70% | Population Fragmented Nuclei (%) (Fibroblast [6]; 12 h, replicate 1): 24% and 21% | Population Healthy Nuclei (%) (Fibroblast [6]; 12 h, replicate 1): 59% and 61% | Population Hoechst High Intensity Objects (%) (Fibroblast [6]; 12 h, replicate 1): 9% and 12% | Population Mitochondria Different-Phenotype (%) (Fibroblast [6]; 12 h, replicate 1): 3% | Population Mitotic Cells (%) (Fibroblast [6]; 12 h, replicate 1): 34% and 29% | Population Normal (%) (Fibroblast [6]; 12 h, replicate 1): 90% and 87% | Population Pyknosed Nuclei (%) (Fibroblast [6]; 12 h, replicate 1): 16% | Total Cell Count (Fibroblast [6]; 12 h, replicate 1): 234 and 261 | Population Apoptotic (%) (Fibroblast [6]; 12 h, replicate 2): 42% and 50% | Population Fragmented Nuclei (%) (Fibroblast [6]; 12 h, replicate 2): 44% and 53% | Population Healthy Nuclei (%) (Fibroblast [6]; 12 h, replicate 2): 36% and 42% | Population Hoechst High Intensity Objects (%) (Fibroblast [6]; 12 h, replicate 2): 32% and 43% | Population Membrane Permeable-Phenotype (%) (Fibroblast [6]; 12 h, replicate 2): 21% and 15% | Population Mitochondria Different-Phenotype (%) (Fibroblast [6]; 12 h, replicate 2): 7% and 10% | Population Mitotic Cells (%) (Fibroblast [6]; 12 h, replicate 2): 57% and 50% | Population Normal (%) (Fibroblast [6]; 12 h, replicate 2): 67% and 56% | Population Tubulin-Different-Phenotype (%) (Fibroblast [6]; 12 h, replicate 2): 21% and 20% | Total Cell Count (Fibroblast [6]; 12 h, replicate 2): 56 and 83 | Population Apoptotic (%) (Fibroblast [6]; 24 h, replicate 1): 45% and 61% | Population Fragmented Nuclei (%) (Fibroblast [6]; 24 h, replicate 1): 25% and 27% | Population Healthy Nuclei (%) (Fibroblast [6]; 24 h, replicate 1): 59% and 56% | Population Hoechst High Intensity Objects (%) (Fibroblast [6]; 24 h, replicate 1): 12% and 11% | Population Membrane Permeable-Phenotype (%) (Fibroblast [6]; 24 h, replicate 1): 9% and 7% | Population Mitochondria Different-Phenotype (%) (Fibroblast [6]; 24 h, replicate 1): 3% and 9% | Population Mitotic Cells (%) (Fibroblast [6]; 24 h, replicate 1): 54% and 38% | Population Normal (%) (Fibroblast [6]; 24 h, replicate 1): 87% and 88% | Population Pyknosed Nuclei (%) (Fibroblast [6]; 24 h, replicate 1): 14% and 16% | Population Tubulin-Different-Phenotype (%) (Fibroblast [6]; 24 h, replicate 1): 8% and 22% | Total Cell Count (Fibroblast [6]; 24 h, replicate 1): 282 and 230 | Population Apoptotic (%) (Fibroblast [6]; 24 h, replicate 2): 62% and 50% | Population Fragmented Nuclei (%) (Fibroblast [6]; 24 h, replicate 2): 53% and 63% | Population Healthy Nuclei (%) (Fibroblast [6]; 24 h, replicate 2): 21% and 28% | Population Hoechst High Intensity Objects (%) (Fibroblast [6]; 24 h, replicate 2): 33% and 34% | Population Membrane Permeable-Phenotype (%) (Fibroblast [6]; 24 h, replicate 2): 42% and 23% | Population Mitotic Cells (%) (Fibroblast [6]; 24 h, replicate 2): 37% and 50% | Population Normal (%) (Fibroblast [6]; 24 h, replicate 2): 66% and 65% | Population Tubulin-Different-Phenotype (%) (Fibroblast [6]; 24 h, replicate 2): 42% and 30% | Total Cell Count (Fibroblast [6]; 24 h, replicate 2): 48 and 70
